Only a sample is shown.
PGC1a acetyl up: raises PGC1a acetylation signal in U2OS cells; U2OS PGC1a acetylation AlphaScreen, overnight; activation, % at 15.6 µM; actives 0.21% (n = 350,000); AID 651723;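 active = every replicate reaching activation of at least 50%, whatever the mean replicate activation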;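 note: hits raise the AlphaScreen acetylation signal above neutral controls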
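detection = AlphaScreen lysate read | assay system = U2OS cells expressing flag-PGC1a plus GCN5 | input = 7000 cells/well | dosing = one concentration | times = compound overnight at 37 °C, each detection step 1 h RT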
A number is an active result; – = inactive.

SMILES	PGC1a acetyl up
CCn1c(Cl)c(C=O)s/c1=N\S(=O)(=O)c1ccccc1	–
C[C@H](CO)N1C[C@H](C)[C@H](CN(C)C(=O)NC2CCCCC2)Oc2cc(C#Cc3cccc(F)c3)ccc2S1(=O)=O	–
COc1ccc(/C=N/Nc2nncn2N)cc1Br	–
COc1ccccc1C#Cc1ccc2c(c1)O[C@@H](CN(C)Cc1cccnc1)[C@H](C)CN([C@H](C)CO)S2(=O)=O	–
CCOC(=O)c1[nH]c2ccc(OC)cc2c1NC(=O)c1ccc2c(c1)OCO2	55
COc1ccc2c(c1)c(CC(=O)OCC(N)=O)c(C)n2C(=O)c1ccc(Cl)cc1	–
Cc1ccc(CNC(=O)C2CC(c3ccc([N+](=O)[O-])cc3)=NO2)cc1 (configuration not stated)	78.5
Cc1ccc(-c2nn(C)c(=O)c3ccccc23)cc1S(=O)(=O)NCCN(C)C	–
CC(C)CC#Cc1ccc2c(c1)O[C@H](CN(C)C)[C@@H](C)CN([C@H](C)CO)S2(=O)=O	59
C[C@@H]1CN([C@@H](C)CO)C(=O)c2cc(C3=CCCC3)cnc2O[C@@H]1CN(C)C(=O)Nc1cccc(F)c1	131
COc1ccc(C(CC(=O)Nc2ccccn2)N2Cc3ccccc3C2=O)cc1 (configuration not stated)	–
COc1ccc(NCc2nnc(SCC(=O)Nc3cc(C)cc(C)c3)o2)cc1	–
COc1cc(/C=C2\SC(=O)NC2=O)ccc1Oc1ccc([N+](=O)[O-])cn1	–
O=C(Nc1ccc(F)cc1F)N1CCCN(c2ccc([N+](=O)[O-])cn2)CC1	94.1
C/C(CC(=O)Nc1ccccc1Br)=N\NC(=O)C(=O)N1CCCC1	–
Cc1nc2ccc(C(=O)Nc3ccccc3Cl)cc2s1	–
Cc1nc2ccccc2nc(C)c1=NO	–
Cc1ccc(O)c(C(=O)c2cnc3c(c2)CN(CCC(C)C)C(=O)N3)c1	70
O=C(Cc1cccs1)N/N=C/C(Br)=C/c1ccccc1	81
O=C(C[C@H]1CC[C@@H]2[C@H](COC[C@@H](O)CN2S(=O)(=O)c2ccc(F)cc2)O1)NCCN1CCCCC1	–
S=C1NC2=C(CCCC2=C2SCCS2)C(c2ccccc2)N1 (configuration not stated)	–
COc1ccc(C)cc1NC(=O)C1CCCN(S(=O)(=O)c2cccs2)C1 (configuration not stated)	–
Cc1cccc(S(=O)(=O)N(C)C[C@@H]2OCc3cn(nn3)CCCC(=O)N([C@H](C)CO)C[C@H]2C)c1	–
C[C@H]1CN([C@@H](C)CO)C(=O)c2cc(C#Cc3ccccc3)cnc2O[C@@H]1CN(C)C(=O)c1ccccc1F	–
CC1=CC(C)(C)N2C(=O)C3(SCC(=O)N3c3ccc(F)cc3)c3cc(C)cc1c32 (configuration not stated)	93
SMILES	PGC1a acetyl up
Clc1ccccc1OCCCCN1CCCC1	–
Cc1noc(C)c1S(=O)(=O)N1CCCC(C(=O)NCC2CCCO2)C1 (configuration not stated)	–
CCOC(=O)c1oc2nc3c(cc2c1N)COC(C)(C)C3	63.1
CC(C)CC#Cc1ccc2c(c1)O[C@H](CN(C)Cc1ccccc1)[C@H](C)CN([C@@H](C)CO)S2(=O)=O	–
CCOC(=O)C1CN(S(=O)(=O)c2ccccc2)c2cc(S(=O)(=O)CC)ccc2O1 (configuration not stated)	–
COCCn1c(SC(C)C(=O)Nc2ncc(Cl)cc2Cl)nc2ccccc21 (configuration not stated)	–
C[C@H]1CN([C@@H](C)CO)C(=O)c2cc(C3=CCCC3)cnc2O[C@@H]1CN(C)C(=O)c1cccnc1	–
COc1cc(Cn2c(N)c(C#N)c3nc4ccccc4nc32)cc(OC)c1	52
CO[C@H]1CN(C)C(=O)c2cc(NS(C)(=O)=O)ccc2OC[C@H](C)N(C(=O)NC(C)C)C[C@@H]1C	–
O=C(NCC[C@@H]1CC[C@H](NS(=O)(=O)c2ccccc2)[C@@H](CO)O1)c1ccccc1F	–
CN(C)C(=O)C[C@@H]1C=C[C@@H](NS(=O)(=O)c2ccccc2)[C@@H](CO)O1	–
Cn1nnnc1SCC(=O)NCc1cccc(C(=O)O)c1	–
CCc1nccn1S(=O)(=O)c1cc(C)c(OC)cc1C	–
COc1ccc(NC(=O)C2(C)Cc3c(-c4cccc(NC(C)=O)c4)ccnc3O2)cn1 (configuration not stated)	57.9
CCOc1ccc(OCc2ccc(C(=O)NN=Cc3ccc[nH]3)cc2)cc1	–
Cc1ccc(S(=O)(=O)N2CCN(S(=O)(=O)c3ccc(C)cc3)C2c2ccccc2)cc1	110
